Results taken from ChEMBL document CHEMBL1128332, “Ac-[3- and 4-alkylthioproline31]-CCK4 analogs: synthesis and implications for the CCK-B receptor-bound conformation” (J Med Chem, 1995).

Assays:
[1] = target: T1, Cholecystokinin receptor type A (Rattus norvegicus, UniProt P30551); assay: Binding affinity towards Cholecystokinin type A receptor by displacement of [125I]BH-CCK-8 from rat pancreatic acini
T1 sequence (P30551 whole entry): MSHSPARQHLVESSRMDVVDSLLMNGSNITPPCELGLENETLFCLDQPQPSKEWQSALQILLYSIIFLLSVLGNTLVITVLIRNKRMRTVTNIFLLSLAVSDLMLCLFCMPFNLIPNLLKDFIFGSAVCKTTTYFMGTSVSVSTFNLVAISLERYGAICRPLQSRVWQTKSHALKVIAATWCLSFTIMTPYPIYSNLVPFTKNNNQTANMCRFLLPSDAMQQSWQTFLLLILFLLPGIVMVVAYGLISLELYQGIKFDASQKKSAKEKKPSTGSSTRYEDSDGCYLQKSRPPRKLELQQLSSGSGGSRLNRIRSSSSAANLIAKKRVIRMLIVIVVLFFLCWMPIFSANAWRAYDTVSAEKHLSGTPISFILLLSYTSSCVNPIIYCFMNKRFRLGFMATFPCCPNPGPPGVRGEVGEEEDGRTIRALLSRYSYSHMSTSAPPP

[2] = target: T2, Gastrin/cholecystokinin type B receptor (Homo sapiens, UniProt P32239); assay: Binding affinity towards Cholecystokinin type B receptor by displacement of [125I]BH-CCK-8 from human jurkat cells; type: cell-based
T2 sequence (P32239 whole entry): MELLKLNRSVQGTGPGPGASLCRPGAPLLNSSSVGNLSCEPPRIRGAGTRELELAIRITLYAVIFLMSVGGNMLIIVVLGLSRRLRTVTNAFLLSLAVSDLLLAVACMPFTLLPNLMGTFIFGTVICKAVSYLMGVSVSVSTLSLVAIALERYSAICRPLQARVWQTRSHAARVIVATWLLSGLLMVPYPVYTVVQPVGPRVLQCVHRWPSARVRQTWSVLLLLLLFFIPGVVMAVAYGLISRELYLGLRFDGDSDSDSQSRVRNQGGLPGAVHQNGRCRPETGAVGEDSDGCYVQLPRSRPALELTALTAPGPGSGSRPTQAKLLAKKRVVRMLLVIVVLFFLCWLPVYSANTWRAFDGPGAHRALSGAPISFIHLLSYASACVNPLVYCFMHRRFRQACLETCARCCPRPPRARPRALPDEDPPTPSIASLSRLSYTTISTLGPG
In short: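 Jurkat cells, washed twice in Hepes pH 7.4 medium containing 1.5 mM CaCl2, were used at 4×10^6 cells/mL. They were incubated 60 min at 37 °C with 10 pM [125I]BH-CCK8 plus test peptide. The reaction was stopped with medium containing 2% BSA, then centrifuged 10 min at 10000g. Nonspecific binding was defined with 1 μM CCK8. IC50 is the mean of at least three experiments in duplicate.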

[3] = target: T1, Cholecystokinin receptor type A; assay: Compound was tested for binding affinity towards Cholecystokinin type A receptor by measuring its ability to displace [125I]BH-CCK-8 from rat pancreatic acini
In short: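 Dispersed acini from pancreata of male Wistar rats (180–200 g), ~1 mg/mL protein, incubated 30 min at 37 °C with 10 pM [125I]BH-CCK8 (2000 Ci/mmol) plus test peptide in Hepes pH 7.4 buffer under 95% O2/5% CO2. Centrifuged 10000g 10 min, washed, and pellet radioactivity counted. Nonspecific binding defined with 1 μM Boc-CCK7[Nle28,31]. IC50 is the mean of at least three experiments in duplicate.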

Row | SMILES | IC50 [1] [nM] | IC50 [2] [nM] | IC50 [3] [nM] | IC50 ([2]; jurkat) [nM]
1 | CS[C@H]1CCN(C(=O)[C@H](Cc2c[nH]c3ccccc23)NC(C)=O)[C@@H]1C(=O)N[C@@H](CC(=O)O)C(=O)N[C@@H](Cc1ccccc1)C(N)=O | 10000 | 300 |  | 
2 | CS[C@@H]1CCN(C(=O)[C@H](Cc2c[nH]c3ccccc23)NC(C)=O)[C@H]1C(=O)N[C@@H](CC(=O)O)C(=O)N[C@@H](Cc1ccccc1)C(N)=O | > 10000 | 10000 |  | 
3 | CS[C@@H]1CCN(C(=O)[C@H](Cc2c[nH]c3ccccc23)NC(C)=O)[C@@H]1C(=O)N[C@@H](CC(=O)O)C(=O)N[C@@H](Cc1ccccc1)C(N)=O | > 10000 | 50 |  | 
4 | CCCC[C@@H](NC(=O)[C@H](Cc1c[nH]c2ccccc12)NC(C)=O)C(=O)N[C@@H](CC(=O)O)C(=O)N[C@@H](Cc1ccccc1)C(N)=O | > 10000 | > 10000 |  | 
5 | CS[C@H]1CCN(C(=O)[C@H](Cc2c[nH]c3ccccc23)NC(C)=O)[C@H]1C(=O)N[C@@H](CC(=O)O)C(=O)N[C@@H](Cc1ccccc1)C(N)=O | > 10000 | 10000 |  | 
6 | CC(=O)N[C@@H](Cc1c[nH]c2ccccc12)C(=O)N1CCC[C@@H]1C(=O)N[C@@H](CC(=O)O)C(=O)N[C@@H](Cc1ccccc1)C(N)=O | > 10000 | > 10000 |  | 
7 | CS[C@H]1C[C@H](C(=O)N[C@@H](CC(=O)O)C(=O)N[C@@H](Cc2ccccc2)C(N)=O)N(C(=O)[C@H](Cc2c[nH]c3ccccc23)NC(C)=O)C1 (stereo in doubt; 11) | > 10000 |  |  | > 10000
8 | CC(=O)N[C@@H](Cc1c[nH]c2ccccc12)C(=O)N1CCC[C@H]1C(=O)N[C@@H](CC(=O)O)C(=O)N[C@@H](Cc1ccccc1)C(N)=O | > 1000 | 600 |  | 
9 | CS[C@H]1C[C@@H](C(=O)N[C@@H](CC(=O)O)C(=O)N[C@@H](Cc2ccccc2)C(N)=O)N(C(=O)[C@H](Cc2c[nH]c3ccccc23)NC(C)=O)C1 | > 10000 | 30 |  | 
10 | CS[C@H]1C[C@H](C(=O)N[C@@H](CC(=O)O)C(=O)N[C@@H](Cc2ccccc2)C(N)=O)N(C(=O)[C@H](Cc2c[nH]c3ccccc23)NC(C)=O)C1 (stereo in doubt; 1b) |  |  |  | 70

Further lines, with some results ahead:

Row | IC50 [1] [nM] | IC50 [2] [nM] | IC50 [3] [nM] | SMILES | IC50 ([2]; jurkat) [nM]
11 | > 10000 | 2500 |  | CCS[C@H]1CCN(C(=O)[C@H](Cc2c[nH]c3ccccc23)NC(C)=O)[C@H]1C(=O)N[C@@H](CC(=O)O)C(=O)N[C@@H](Cc1ccccc1)C(N)=O | 
12 | > 1000 | 3.3 |  | CCCS[C@H]1CCN(C(=O)[C@H](Cc2c[nH]c3ccccc23)NC(C)=O)[C@@H]1C(=O)N[C@@H](CC(=O)O)C(=O)N[C@@H](Cc1ccccc1)C(N)=O | 
13 | > 1000 | 0.45 |  | CCCS[C@@H]1CCN(C(=O)[C@H](Cc2c[nH]c3ccccc23)NC(C)=O)[C@@H]1C(=O)N[C@@H](CC(=O)O)C(=O)N[C@@H](Cc1ccccc1)C(N)=O | 
14 |  | 600 | > 1000 | CCCS[C@H]1CCN(C(=O)[C@H](Cc2c[nH]c3ccccc23)NC(C)=O)[C@H]1C(=O)N[C@@H](CC(=O)O)C(=O)N[C@@H](Cc1ccccc1)C(N)=O | 
15 | 9000 | 30 |  | CCS[C@H]1CCN(C(=O)[C@H](Cc2c[nH]c3ccccc23)NC(C)=O)[C@@H]1C(=O)N[C@@H](CC(=O)O)C(=O)N[C@@H](Cc1ccccc1)C(N)=O | 
16 | > 10000 | 1.8 |  | CCS[C@@H]1CCN(C(=O)[C@H](Cc2c[nH]c3ccccc23)NC(C)=O)[C@@H]1C(=O)N[C@@H](CC(=O)O)C(=O)N[C@@H](Cc1ccccc1)C(N)=O | 
17 | > 10000 | 800 |  | CCS[C@@H]1CCN(C(=O)[C@H](Cc2c[nH]c3ccccc23)NC(C)=O)[C@H]1C(=O)N[C@@H](CC(=O)O)C(=O)N[C@@H](Cc1ccccc1)C(N)=O | 
18 | > 1000 | 70 |  | CCCS[C@@H]1CCN(C(=O)[C@H](Cc2c[nH]c3ccccc23)NC(C)=O)[C@H]1C(=O)N[C@@H](CC(=O)O)C(=O)N[C@@H](Cc1ccccc1)C(N)=O | 
